Published values collected from several papers.
Lines come from different studies, so protocols differ.
Target: Protein kinase C theta type (PRKCQ, Homo sapiens, UniProt Q04759)

CC(=O)N1CCC(c2ccc(C(=O)NC(=N)N)cc2C(F)(F)F)CC1 — remaining binding (cell-free assay; competition with immobilised ligand; 1 µM): 91%
CCN(CC)c1ccc(C2=NNC(=O)CC2C)cc1[N+](=O)[O-] (stereo not drawn) — remaining activity (enzyme activity; inhibitor; 10 µM): 98%
O=C(NCc1ncc(C(F)(F)F)cc1Cl)c1ccc2c(c1)C1(CCS(=O)(=O)CC1)[C@H](C1CC1)N2S(=O)(=O)c1ccc(F)cc1 — remaining binding (cell-free assay; competition with immobilised ligand; 1 µM): 100%
O=C1NC(=O)c2cc(Nc3ccc(F)cc3)c(Nc3ccc(F)cc3)cc21 — remaining signal (cell-free assay; 0.5 µM): 98.7%
C=CC(=O)Nc1cc(Nc2nccc(Nc3cc(Cl)c(F)cc3C(C)(C)O)n2)c(OC)cc1N1CC[C@@H](N(C)C)C1 — inhibition (enzyme activity; inhibitor; 1 µM): 17%
CC(C)(C)c1nc2c(s1)c1nc(N)ncc1c1ccc(NS(=O)(=O)c3c(F)cccc3F)c(F)c12 — remaining activity (enzyme activity; inhibitor; radiometric; 1 µM): 115%
N#CCCc1ccc2c(c1)-c1[nH]c3ccc([N+](=O)[O-])cc3c1CC(=O)N2 — remaining signal (cell-free assay; 0.5 µM): 111%
COc1cccc(CNC(=O)c2nc3scc(COCc4ccc(C(=O)O)cc4)c3c(=O)[nH]2)c1 — remaining binding (cell-free assay; competition with immobilised ligand; 1 µM): 100%
CCN(CC)CCNC(=O)c1c(C)[nH]c(/C=C2\C(=O)Nc3ccc(F)cc32)c1C — inhibition (enzyme activity; inhibitor; 10 µM): 11%
CC(C)c1ccc(NC(=O)c2cccs2)c(-c2nc3ccccc3[nH]c2=O)c1 — activity vs control (enzyme activity; inhibitor; 1 µM): 83%
O=C1Nc2ccc(Cl)cc2C1=Cc1cc(Cl)c(O)c(Cl)c1 — remaining signal (cell-free assay; 0.5 µM): 105%
CCS(=O)(=O)c1cc2cc(C[C@@](O)(CC(C)(C)c3ccc(F)cc3C(N)=O)C(F)(F)F)[nH]c2cn1 — remaining binding (cell-free assay; competition with immobilised ligand; 1 µM): 97%
Cc1ccc(C(=O)NCc2ccsc2)cc1C#Cc1cn(C(C)C)c2ncnc(N)c12 — activity vs control (enzyme activity; inhibitor; 1 µM): 105%
CN(C)C1CCN(CC#Cc2nn(C3CCCC3)c3nc(NCc4ccccc4)ncc23)C1 (stereo not drawn) — inhibition (enzyme activity; inhibitor; FRET; 0.1 µM): -1%
CC1=C(C#N)[C@@H](c2ccc3[nH]nc(C)c3c2)C(C#N)=C(c2ccc(Cl)cc2)N1 — remaining binding (cell-free assay; competition with immobilised ligand; 1 µM): 100%
CNC(=O)c1cc(Oc2ccc(NC(=O)Nc3ccc(Cl)c(C(F)(F)F)c3)cc2)ccn1 — inhibition (enzyme activity; inhibitor; 10 µM): -12%
Cc1c[nH]c2nccc(Oc3c(F)cc(Nc4cc(Cl)nc(N)n4)cc3F)c12 — remaining binding (cell-free assay; competition with immobilised ligand; 0.1 µM): 66%
Cn1cncc1C1=CN(c2ncnc3[nH]cnc23)CCS1 — inhibition (enzyme activity; inhibitor; radiometric; 2 µM): 97.9%
C[C@@H](N)[C@H]1CC[C@H](C(=O)Nc2ccncc2)CC1 — inhibition (enzyme activity; inhibitor; TR-FRET; 10 µM): 82.7%
Cc1cc(NC(=O)c2cccc3cc(-c4cccc5[nH]nc(N)c45)ccc23)ccc1F — activity vs control (enzyme activity; inhibitor; 0.1 µM): 93%
CNCc1ccc(-c2cc(-c3nc(-c4ccc(S(=O)(=O)C(C)C)cc4)cnc3N)on2)cc1 — inhibition (enzyme activity; inhibitor; 0.4 µM): 0%
CS(=O)(=O)CCNCc1ccc(-c2ccc3ncnc(Nc4ccc(OCc5cccc(F)c5)c(Cl)c4)c3c2)o1 — remaining signal (cell-free assay; 0.5 µM): 72.4%
COc1cc2ncnc(Nc3ccc(Oc4ccccc4)cc3C)c2cc1OC — inhibition (enzyme activity; inhibitor; 1 µM): 2%
CCOc1cc(-c2nncn2C)ccc1Nc1ncc2cc(C)nc(NCC(C)(C)C)c2n1 — inhibition (enzyme activity; inhibitor; FRET; 1 µM): < 15%
O=C(Nc1cnn(-c2csc(C(=O)NC3COC3)c2)c1)Nc1ccccc1Cl — remaining activity (enzyme activity; inhibitor; 5 µM): 114%
O=C(NCCCC1CCCCC1)c1ccc(CNC(=O)c2cnn(-c3ccccc3)c2C(F)(F)F)cc1 — remaining binding (cell-free assay; competition with immobilised ligand; 0.1 µM): 100%
Nc1ncnc2occ(-c3ccc(NC(=O)Nc4cc(C(F)(F)F)ccc4F)cc3)c12 — remaining signal (cell-free assay; 20 µM): 13%
F[C@@H]1CCN(c2nccc(-c3cnn4ncccc34)n2)C1 — remaining binding (binding; 1 µM): 100%
CS(=O)(=O)c1cc(C2(NC(=O)c3cncc4c3cnn4-c3ccc(F)cc3)CC2)ccn1 — remaining binding (cell-free assay; competition with immobilised ligand; 1 µM): 99%
Cn1cnc(Br)c1C1=CN(c2ncnc3[nH]cnc23)CCS1 — inhibition (enzyme activity; inhibitor; radiometric; 50 nM): 64.1%
